From ChEMBL document CHEMBL4130447, “A Bis-benzopyrroloisoquinoline Alkaloid Incorporating a Cyclobutane Core and a Chlorophenanthroindolizidine Alkaloid with Cytotoxic Activity from Ficus fistulosa var. tengerensis” (J Nat Prod, 2017)

Experiments:
[1] = test system: MDA-MB-231; test: Cytotoxicity against human MDA-MB-231 cells assessed as decrease in cell viability after 72 hrs by CellTiter-Glo luminescence assay; format: functional, cell-based; details: MDA-MB-231, 72 h
Method in brief: (§1)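 Breast cancer lines were maintained in RPMI 1640 with 10% FBS and pen/strep at 37 °C and 5% CO2. Cells were plated at 1000/well, allowed 24 h, then treated 72 h with agents at 1.5–100 μM (diluted in phosphate buffer from a 100 mM DMSO stock). Paclitaxel at 0.01–10 μM served as the reference. Luminescent ATP read-out was used, with IC50 computed relative to 0.1% DMSO controls.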

[2] = test system: MCF-10A; test: Cytotoxicity against human MCF10A cells assessed as decrease in cell viability after 72 hrs by CellTiter-Glo luminescence assay; format: cell-based
Method in brief: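 MCF10A (non-tumorigenic breast epithelial) cells were grown with 5% horse serum, 20 ng/mL EGF, 0.5 μg/mL hydrocortisone, 10 μg/mL insulin, and pen/strep at 37 °C and 5% CO2. Cells were seeded at 1000/well for 24 h, then exposed 72 h to 1.5–100 μM test agent diluted in phosphate buffer from a 100 mM DMSO stock. Viability was read by ATP luminescence. IC50 was calculated versus 0.1% DMSO-treated cells.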

[3] = test system: MDA-MB-468; test: Cytotoxicity against human MDA-MB-468 cells assessed as decrease in cell viability after 72 hrs by CellTiter-Glo luminescence assay; format: functional, cell-based; details: MDA-MB-468, 72 h; method in brief: as §1
[4] = test system: MCF7; test: Cytotoxicity against human MCF7 cells assessed as decrease in cell viability after 72 hrs by CellTiter-Glo luminescence assay; format: functional, cell-based; details: MCF7, 72 h; method in brief: as §1

With `COc1cc2cc([C@@H]3[C@H](C(C)=O)[C@@H](C(C)=O)[C@@H]3c3cc4cc(OC)c(OC)cc4c4c3CN3CCC[C@@H]3C4)c3c(c2cc1OC)C[C@@H]1CCCN1C3` as the compound, how does the IC50 [1] read?
The IC50 was over 10 µM.

And the IC50 [2]?
Its IC50 is over 10 µM.

And the IC50 [3]?
Its IC50 is 7.4 µM.

What about the IC50 [4] of the same compound?
Its IC50 is over 10 µM.

How did the IC50 [1] turn out when `COc1cc2c3c(c4ccc(OC)c(Cl)c4c2cc1OC)CN1CCCC1C3` (racemic) was run?
Its IC50 is 0.48 µM.

And the IC50 [2]?
Its IC50 is 10.7 µM.

And the IC50 [3]?
Its IC50 is 0.038 µM.

What about the IC50 [4] of the same compound?
The IC50 was 0.91 µM.

With `COc1cc2cc(CO)c3c(c2cc1OC)CC1CCCN1C3` (racemic) as the compound, how does the IC50 [1] read?
The IC50 was over 10 µM.

What about the IC50 [2] of the same compound?
The IC50 was over 10 µM.

What about the IC50 [3] of the same compound?
The IC50 was over 10 µM.

And the IC50 [4]?
Its IC50 is over 10 µM.

Which IC50 [1] does the source give for `COc1cc2cc(C3C(C(C)=O)C(C(C)=O)C3c3cc4cc(OC)c(OC)cc4c4c3CN3CCCC3C4)c3c(c2cc1OC)CC1CCCN1C3` (racemic) here?
Its IC50 is over 10 µM.

What about the IC50 [2] of the same compound?
Its IC50 is over 10 µM.

What about the IC50 [3] of the same compound?
Its IC50 is over 10 µM.

What about the IC50 [4] of the same compound?
Its IC50 is over 10 µM.

What does the source list for `COc1cc2cc([C@@H]3[C@@H](C(C)=O)[C@H](C(C)=O)[C@@H]3c3cc4cc(OC)c(OC)cc4c4c3CN3CCC[C@@H]3C4)c3c(c2cc1OC)C[C@@H]1CCCN1C3`?
IC50 [1]: > 10 µM; IC50 [2]: > 10 µM; IC50 [3]: > 10 µM; IC50 [4]: > 10 µM

`CC(=O)O[C@H]1C(=O)[C@@]2(C)[C@H]([C@H](OC(=O)c3ccccc3)[C@]3(O)C[C@H](OC(=O)[C@H](O)[C@@H](NC(=O)c4ccccc4)c4ccccc4)C(C)=C1C3(C)C)[C@]1(OC(C)=O)CO[C@@H]1C[C@@H]2O` [PACLITAXEL] was tested. Which IC50 [1] did it give?
Its IC50 is 0.059 µM.

What about the IC50 [2] of the same compound?
The IC50 was 0.0058 µM.

What about the IC50 [3] of the same compound?
The IC50 was 0.0061 µM.

What about the IC50 [4] of the same compound?
The IC50 was 0.0088 µM.
